According to ChEMBL document CHEMBL1134364, “Antipsoriatic anthrones with modulated redox properties. 5. Potent inhibition of human keratinocyte growth, induction of keratinocyte differentiation, and reduced membrane damage by novel 10-arylacetyl-1,8-dihydroxy-9(10H)-anthracenones” (J Med Chem, 2001):

Key:
[1] = Deoxyribose degradation activity was measured as hydroxyl radical formation
[2] = Inhibition of LTB4 biosynthesis in bovine polymorphonuclear leukocytes using nordihydroguaiaretic acid; type: functional, cell-based, Bos taurus
[3] = Concentration required to inhibit 50% growth of HaCaT cells; type: functional, cell-based; conditions: Homo sapiens
How it was run: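 HaCaT keratinocytes treated for 48 h. Proliferation read by counting dispersed cells under phase-contrast microscope. Growth inhibition tested for significance against control, N = 3, P < 0.01.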

[4] = Partition coefficient (logP); type: physicochemical; conditions: octanol/water
[5] = Induction of Keratinocyte Differentiation in cross-linked envelope assay at 10 uM expressed as difference of the amount of cross-linked protein as a measure of HaCaT keratinocyte differentiation; type: functional, Homo sapiens
How it was run: (§1)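 HaCaT cultures were 144 h post-confluent; medium replaced, compound added from DMSO stocks diluted in DMEM (final DMSO 0.2%), controls DMSO or medium alone, 48 h. Cells were detached with trypsin/EDTA, lysed in SDS/β-ME, dot-blotted, TCA-heated, Coomassie-stained and scanned. Value is cross-linked protein minus vehicle, per mg protein (Bradford), mean ± SEM of 3 experiments.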

[6] = Induction of Keratinocyte Differentiation in cross-linked envelope assay at 5 uM expressed as difference of the amount of cross-linked protein as a measure of HaCaT keratinocyte differentiation; type: functional, Homo sapiens
How it was run: as §1

[7] = Induction of Keratinocyte Differentiation in cross-linked envelope assay at 1 uM expressed as difference of the amount of cross-linked protein as a measure of HaCaT keratinocyte differentiation; type: functional, Homo sapiens
How it was run: as §1

[8] = Cytotoxic activity of LDH(mu) release in HaCaT cells was measured after treatment with 2 uM of the compound; type: functional, Homo sapiens
How it was run: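 HaCaT cells treated with 2 µM compound. Membrane damage read as lactate dehydrogenase activity (mU) released into the culture medium. N = 3, SD < 10%.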

| Compound | Activity [1] | IC50 [2] | logP [4] | IC50 [3] | Activity [5] | Activity [6] | Activity [7] | LDH [8] |
| --- | --- | --- | --- | --- | --- | --- | --- | --- |
| COc1cccc(CC(=O)C2c3cccc(O)c3C(=O)c3c(O)cccc32)c1 | < 0.3 | 3000 nM | 4.16 | 2700 nM | – | – | – | – |
| O=C1c2ccccc2Cc2ccccc21 [ANTHRONE] | – | – | – | – | 0.8 ug (mg of protein)-1 | 0.3 ug (mg of protein)-1 | 0.5 ug (mg of protein)-1 | – |
| CC(C(=O)C1c2cccc(O)c2C(=O)c2c(O)cccc21)c1ccc(C(=O)c2ccccc2)cc1 (stereo unspecified) | < 0.3 | 9000 nM | 4.46 | 900 nM | – | – | – | 191 MU |
| CC(C)(C)OC(=O)Nc1ccc(CC(=O)C2c3cccc(O)c3C(=O)c3c(O)cccc32)cc1 | 0.97 | 2000 nM | 4.17 | 1800 nM | – | – | – | – |
| COc1ccc(CC(=O)C2c3cccc(O)c3C(=O)c3c(O)cccc32)cc1O | – | 8000 nM | 3.41 | 1900 nM | – | – | – | – |
| COc1ccc(COc2ccc(CC(=O)C3c4cccc(O)c4C(=O)c4c(O)cccc43)cc2)cc1 | < 0.3 | 1500 nM | 4.91 | 3200 nM | – | – | – | – |
| CCOC(=O)c1ccc(CC(=O)C2c3cccc(O)c3C(=O)c3c(O)cccc32)cc1 | < 0.3 | 6000 nM | 4.34 | 1300 nM | – | – | – | – |
| COc1ccccc1CC(=O)C1c2cccc(O)c2C(=O)c2c(O)cccc21 | – | – | 4.2 | 1600 nM | – | – | – | 125 MU |
| O=C1c2c(O)cccc2C(Cc2ccccc2)c2cccc(O)c21 | – | – | – | – | 0.9 ug (mg of protein)-1 | -0.8 ug (mg of protein)-1 | -1 ug (mg of protein)-1 | – |
| O=C1c2cccc(O)c2C(=O)c2c(O)cccc21 [DANTHRON] | – | – | – | – | 0 ug (mg of protein)-1 | -0.1 ug (mg of protein)-1 | 0.6 ug (mg of protein)-1 | – |
| CC(C)(C)c1cc(CC(=O)C2c3cccc(O)c3C(=O)c3c(O)cccc32)cc(C(C)(C)C)c1O | – | – | – | 3000 nM | – | – | – | 199 MU |
| O=C1c2c(O)cccc2C(C(=O)Cc2ccc([N+](=O)[O-])cc2)c2cccc(O)c21 | – | – | – | 4700 nM | – | – | – | 179 MU |
| CC(C(=O)C1c2cccc(O)c2C(=O)c2c(O)cccc21)c1ccccc1 (stereo unspecified) | < 0.3 | 18000 nM | 4.43 | 1000 nM | – | – | – | – |
| O=C1c2c(O)cccc2C(C(=O)Cc2ccc3c(c2)OCO3)c2cccc(O)c21 | < 0.3 | 1000 nM | 4.06 | 3300 nM | – | – | – | – |
| COc1cccc(COc2ccc(CC(=O)C3c4cccc(O)c4C(=O)c4c(O)cccc43)cc2)c1 | < 0.3 | 1000 nM | 5.19 | 1000 nM | – | – | – | 159 MU |
| CCCCOc1ccc(CC(=O)C2c3cccc(O)c3C(=O)c3c(O)cccc32)cc1 | < 0.3 | 1500 nM | 5.41 | 1200 nM | 3.4 ug (mg of protein)-1 | 3.4 ug (mg of protein)-1 | 2.5 ug (mg of protein)-1 | – |
| CC(C)Cc1ccc(C(C)C(=O)C2c3cccc(O)c3C(=O)c3c(O)cccc32)cc1 (stereo unspecified) | – | – | 5.57 | 3500 nM | – | – | – | – |
| O=C1c2c(O)cccc2C(C(=O)Cc2ccc(OCc3ccccc3)cc2)c2cccc(O)c21 | < 0.3 | 600 nM | – | 2400 nM | – | – | – | 202 MU |
| O=C1c2c(O)cccc2C(C(=O)Cc2ccccc2Nc2c(Cl)cccc2Cl)c2cccc(O)c21 | 0.45 | 3000 nM | 3.91 | 1300 nM | – | – | – | 247 MU |
| CCCOc1ccc(CC(=O)C2c3cccc(O)c3C(=O)c3c(O)cccc32)cc1 | < 0.3 | 1000 nM | 4.97 | 1600 nM | – | – | – | 132 MU |
| O=C1c2c(O)cccc2C(C(=O)Cc2ccc(O)cc2)c2cccc(O)c21 | – | – | – | 1700 nM | 6.2 ug (mg of protein)-1 | 5.1 ug (mg of protein)-1 | 2.5 ug (mg of protein)-1 | 173 MU |
| COc1ccc(CC(=O)C2c3cccc(O)c3C(=O)c3c(O)cccc32)cc1OC | 0.86 | 22000 nM | 3.77 | 4200 nM | – | – | – | – |
| O=C1c2c(O)cccc2C(C(=O)Cc2ccc(-c3ccccc3)cc2)c2cccc(O)c21 | < 0.3 | 7000 nM | 5.02 | 2200 nM | 4.6 ug (mg of protein)-1 | 3.8 ug (mg of protein)-1 | 1.8 ug (mg of protein)-1 | – |

Further lines, with some results ahead:

| Activity [1] | IC50 [2] | logP [4] | Compound | IC50 [3] | Activity [5] | Activity [6] | Activity [7] | LDH [8] |
| --- | --- | --- | --- | --- | --- | --- | --- | --- |
| < 0.3 | 1500 nM | 4.8 | O=C1c2c(O)cccc2C(C(=O)Cc2ccc(I)cc2)c2cccc(O)c21 | 3100 nM | – | – | – | – |
| < 0.3 | 1000 nM | 4.49 | O=C1c2c(O)cccc2C(C(=O)Cc2ccc(Cl)cc2)c2cccc(O)c21 | 2200 nM | – | – | – | – |
| < 0.3 | 11000 nM | 4.11 | O=C1c2c(O)cccc2C(C(=O)Cc2ccc(F)cc2)c2cccc(O)c21 | 2600 nM | 3.5 ug (mg of protein)-1 | 2.4 ug (mg of protein)-1 | 0.6 ug (mg of protein)-1 | – |
| 0.93 | 3000 nM | 2.84 | O=C(O)Cc1ccc(CC(=O)C2c3cccc(O)c3C(=O)c3c(O)cccc32)cc1 | 1700 nM | – | – | – | – |
| < 0.3 | 15000 nM | 4.59 | CC(C)Oc1ccc(CC(=O)C2c3cccc(O)c3C(=O)c3c(O)cccc32)cc1 | 1800 nM | – | – | – | – |
| 1.43 | 1000 nM | 3.29 | Nc1ccc(CC(=O)C2c3cccc(O)c3C(=O)c3c(O)cccc32)cc1 | 1200 nM | 6.6 ug (mg of protein)-1 | 6 ug (mg of protein)-1 | 0 ug (mg of protein)-1 | – |
| < 0.3 | 700 nM | 4.6 | O=C1c2c(O)cccc2C(C(=O)Cc2ccc(Br)cc2)c2cccc(O)c21 | 2900 nM | – | – | – | – |
| – | 9000 nM | 3.58 | N#Cc1ccc(CC(=O)C2c3cccc(O)c3C(=O)c3c(O)cccc32)cc1 | 3200 nM | – | – | – | – |
| < 0.3 | 12000 nM | 4.07 | COC(=O)c1ccc(CC(=O)C2c3cccc(O)c3C(=O)c3c(O)cccc32)cc1 | 1800 nM | – | – | – | 164 MU |
| – | 6000 nM | 4.42 | CSc1ccc(CC(=O)C2c3cccc(O)c3C(=O)c3c(O)cccc32)cc1 | 1600 nM | – | – | – | – |
| – | 6000 nM | 4.42 | CN(C)c1ccc(CC(=O)C2c3cccc(O)c3C(=O)c3c(O)cccc32)cc1 | 1300 nM | – | – | – | – |
| – | 11000 nM | 4.4 | O=C1c2c(O)cccc2C(C(=O)Cc2ccc(C(F)(F)F)cc2)c2cccc(O)c21 | 1600 nM | – | – | – | – |
| – | 9000 nM | 4.74 | O=C1c2c(O)cccc2C(C(=O)Cc2ccc(Cl)c(Cl)c2)c2cccc(O)c21 | 1200 nM | – | – | – | – |
| < 0.3 | 1000 nM | 4.51 | CCOc1ccc(CC(=O)C2c3cccc(O)c3C(=O)c3c(O)cccc32)cc1 | 1700 nM | – | – | – | 142 MU |
